The values below come from ChEMBL document CHEMBL1142462, “Synthesis and in vitro biological evaluation of ring B abeo-sterols as novel inhibitors of Mycobacterium tuberculosis” (Bioorg Med Chem Lett, 2008).

SMILES strings stand for the structures. ≈ marks a conversion by molar mass, not a printed value.

In test [1] the test system is Mycobacterium tuberculosis. Kind of test: Antimycobacterial activity against Mycobacterium tuberculosis H37Rv by microplate alamar blue assay. Type of test: functional.
A further test relates to Vero. Kind of test: Cytotoxicity against african green monkey Vero cells. The test is classed as cell-based. As to conditions: Chlorocebus sabaeus. Put shortly:
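Cytotoxicity tested on VERO cells (ATCC CCL-81) in parallel with the MIC work. Read-out is IC50 in μg/mL.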

Test [2] deals with Mycobacterium tuberculosis. Kind of test: Antimycobacterial activity against Mycobacterium tuberculosis H37Rv at 64 ug/mL by microplate alamar blue assay. The test is classed as functional.
Test [3] relates to Mycobacterium tuberculosis. Kind of test: Antimycobacterial activity against Mycobacterium tuberculosis H37Rv at 32 ug/mL by microplate alamar blue assay. The test is classed as functional. For orientation: Resazurin is reduced to fluorescent resorufin, in cell work by metabolically active cells.
The test system of test [4] is Mycobacterium tuberculosis. Kind of test: Antimycobacterial activity against Mycobacterium tuberculosis H37Rv at 16 ug/mL by microplate alamar blue assay. The test is classed as functional.
A short description of test [5]: Selectivity index, ratio of IC50 for against african green monkey VERO cells to MIC for Mycobacterium tuberculosis H37Rv. Type of test: functional.
The subject of test [6] is Mycobacterium tuberculosis. Kind of test: Antimycobacterial activity against Mycobacterium tuberculosis H37Rv at 128 ug/mL by microplate alamar blue assay. Type of test: functional.
The test system of test [7] is Mycobacterium tuberculosis. The experiment in a line: Antimycobacterial activity against Mycobacterium tuberculosis H37Rv at 8 ug/mL by microplate alamar blue assay. The test is classed as functional.
The subject of test [8] is Mycobacterium tuberculosis. The experiment in a line: Antimycobacterial activity against Mycobacterium tuberculosis H37Rv at 4 ug/mL by microplate alamar blue assay. Type of test: functional.
Test [9] concerns Mycobacterium tuberculosis. The experiment in a line: Antimycobacterial activity against Mycobacterium tuberculosis H37Rv at 2 ug/mL by microplate alamar blue assay. The test is classed as functional.

On to `C=C(CC[C@@H](C)[C@H]1CC[C@H]2[C@@H]3CC=C4C[C@@H](O)CC[C@]4(C)[C@H]3CC[C@]12C)C(C)C`, for which the MIC in test [1] came to 120 µg/mL (≈ 301 µM). In addition, in the test on Vero, the IC50 is > 128 µg/mL. Also, in test [2], the inhibition at 64 µg/mL was 40%. For the same compound, the inhibition at 32 µg/mL in test [3] turned out to be 43%. In addition, the inhibition at 16 µg/mL in test [4] was found to be 33%.
In [1], `CC[C@@H](CC[C@@H](C)[C@H]1CC[C@H]2[C@@H]3C(C=O)=C4C[C@@H](O)CC[C@]4(C)[C@H]3CC[C@]12C)C(C)C` displayed an MIC of 3.8 µg/mL (≈ 8.86 µM). For the same compound, the IC50 in the test on Vero was determined as 26.6 µg/mL (≈ 62 µM). The “Selectivity Index” value in test [5] worked out at 7. In addition, the inhibition at 128 µg/mL in test [6] came to 99%. Moreover, the inhibition at 64 µg/mL in test [2] was determined as 99%. In addition, in test [3], the inhibition at 32 µg/mL was 99%. The inhibition at 16 µg/mL in test [4] is 98%. In [7], the inhibition at 8 µg/mL worked out at 99%. In addition, the inhibition at 4 µg/mL in [8] stood at 97%. The inhibition at 2 µg/mL in [9] turned out to be 29%.
For `CC(C)C(=O)CC[C@@H](C)[C@H]1CC[C@H]2[C@@H]3C(C=O)=C4C[C@@H](O)CC[C@]4(C)[C@H]3CC[C@]12C`, in test [1], 13.6 µg/mL (≈ 32.8 µM) was the least that counted as inhibitory (MIC). The compound also came in with an IC50 in the test with Vero of 43.8 µg/mL (≈ 106 µM). Further, the “Selectivity Index” value in test [5] is given as 3.2. In addition, in test [6], the inhibition at 128 µg/mL came out at 99%. Further, in [2], the inhibition at 64 µg/mL was 100%. In addition, the inhibition at 32 µg/mL in test [3] is 96%. For the same compound, the inhibition at 16 µg/mL in test [4] was 92%. Further, the inhibition at 8 µg/mL in [7] came to 83%. For the same compound, the inhibition at 4 µg/mL in test [8] amounted to 67%. The inhibition at 2 µg/mL in [9] was determined as 52%.
`CC(C)CCC[C@@H](C)[C@H]1CC[C@H]2[C@@H]3C(C=O)=C4C[C@@H](O)CC[C@]4(C)[C@H]3CC[C@]12C`: in test [1], 15 µg/mL (≈ 37.4 µM) was the least that counted as inhibitory (MIC). Further, in the test on Vero, the IC50 was > 128 µg/mL. Moreover, in [5], the “Selectivity Index” value is >9. Besides, in test [6], the inhibition at 128 µg/mL amounted to 99%. The inhibition at 64 µg/mL in [2] was 99%. Moreover, the inhibition at 32 µg/mL in test [3] is 99%. In addition, the inhibition at 16 µg/mL in [4] amounted to 96%. Further, in test [7], the inhibition at 8 µg/mL was 51%. Besides, the inhibition at 4 µg/mL in test [8] was found to be 34%. The inhibition at 2 µg/mL in [9] came to 10%.
For the compound `CC(C)[C@@H](C)[C@]1(C)C[C@@H]1[C@@H](C)[C@H]1CC[C@H]2[C@@H]3C(C=O)=C4C[C@@H](O)CC[C@]4(C)[C@H]3CC[C@]12C`, the MIC in test [1] stood at 12.7 µg/mL (≈ 28.8 µM). Moreover, the IC50 in the test on Vero came out at 54.7 µg/mL (≈ 124 µM). Moreover, the “Selectivity Index” value in test [5] is on record as 4.3. Further, in [6], the inhibition at 128 µg/mL was 99%. In addition, in test [2], the inhibition at 64 µg/mL is 99%. The inhibition at 32 µg/mL in test [3] was determined as 98%. Further, in [4], the inhibition at 16 µg/mL was determined as 96%. For the same compound, in test [7], the inhibition at 8 µg/mL was 81%. For the same compound, the inhibition at 4 µg/mL in [8] is 33%. Also, the inhibition at 2 µg/mL in test [9] amounted to 17%.
Consider `CC(C)[C@@H](C)CC[C@@H](C)[C@H]1CC[C@H]2[C@@H]3CC=C4C[C@@H](O)CC[C@]4(C)[C@H]3CC[C@]12C`, for which the MIC in [1] is > 128 µg/mL. Further, in the test with Vero, the concentration for half-maximal inhibition (IC50) was > 128 µg/mL. Also, the inhibition at 128 µg/mL in [6] was determined as 58%. Also, the inhibition at 64 µg/mL in test [2] was 41%. For the same compound, in test [3], the inhibition at 32 µg/mL turned out to be 31%. Also, the inhibition at 16 µg/mL in test [4] came out at 21%. In addition, the inhibition at 8 µg/mL in test [7] was found to be 23%. Besides, the inhibition at 4 µg/mL in [8] amounted to 14%. The inhibition at 2 µg/mL in [9] is 15%.
Turning to `CC(C)[C@@H](C)CC[C@@H](C)[C@H]1CC[C@H]2[C@@H]3C(C=O)=C4C[C@@H](O)CC[C@]4(C)[C@H]3CC[C@]12C`, in test [1], the lowest concentration to inhibit growth (MIC) was 3.9 µg/mL (≈ 9.4 µM). This compound showed an IC50 in the test with Vero of 42.3 µg/mL (≈ 102 µM). The “Selectivity Index” value in [5] came to 10.8. Besides, the inhibition at 128 µg/mL in test [6] was determined as 99%. Moreover, in test [2], the inhibition at 64 µg/mL was determined as 100%. In addition, in test [3], the inhibition at 32 µg/mL was 99%. Further, the inhibition at 16 µg/mL in test [4] came out at 99%. In addition, the inhibition at 8 µg/mL in [7] worked out at 97%. Besides, the inhibition at 4 µg/mL in test [8] amounted to 94%. In addition, the inhibition at 2 µg/mL in [9] was 39%.
With `CC(C)[C@@H](C)[C@]1(C)C[C@@H]1[C@@H](C)[C@H]1CC[C@H]2[C@@H]3CC=C4C[C@@H](O)CC[C@]4(C)[C@H]3CC[C@]12C`, the minimal inhibitory concentration (MIC) in test [1] is > 128 µg/mL. Moreover, the IC50 in the test with Vero is > 128 µg/mL. Besides, the inhibition at 128 µg/mL in test [6] was determined as 38%. Further, in [2], the inhibition at 64 µg/mL was 18%. The inhibition at 32 µg/mL in [3] was 13%. Further, the inhibition at 16 µg/mL in [4] was found to be 10%.
Consider `CCC(CC[C@@H](C)[C@H]1CC[C@H]2[C@@H]3CC=C4C[C@@H](O)CC[C@]4(C)[C@H]3CC[C@]12C)C(C)C` (single isomer, unassigned) [BETA-SITOSTEROL], for which the minimal inhibitory concentration (MIC) in test [1] is > 128 µg/mL. In addition, the IC50 in the test with Vero was > 128 µg/mL. In addition, the inhibition at 128 µg/mL in test [6] worked out at 45%. Also, the inhibition at 64 µg/mL in [2] worked out at 48%. Besides, the inhibition at 32 µg/mL in [3] was determined as 31%. The inhibition at 16 µg/mL in test [4] worked out at 32%. Besides, the inhibition at 8 µg/mL in test [7] is 7%. Moreover, the inhibition at 4 µg/mL in test [8] amounted to 8%. Besides, in test [9], the inhibition at 2 µg/mL was -1%.
Turning to `CC(C)CCC[C@@H](C)[C@H]1CC[C@H]2[C@@H]3CC=C4C[C@@H](O)CC[C@]4(C)[C@H]3CC[C@]12C` [CHOLESTEROL], the minimal inhibitory concentration (MIC) in test [1] was > 128 µg/mL. Moreover, the IC50 in the test with Vero was > 128 µg/mL. Also, in [6], the inhibition at 128 µg/mL came out at 57%. Further, the inhibition at 64 µg/mL in [2] was found to be 24%. Besides, the inhibition at 32 µg/mL in test [3] was found to be 13%. For the same compound, the inhibition at 16 µg/mL in test [4] came to 33%.
The compound `C=C(CC[C@@H](C)[C@H]1CC[C@H]2[C@@H]3C(C=O)=C4C[C@@H](O)CC[C@]4(C)[C@H]3CC[C@]12C)C(C)C` [PARGUESTEROL A] registered an MIC in [1] of 7.8 µg/mL (≈ 18.9 µM). In addition, the IC50 in the test with Vero stood at 51 µg/mL (≈ 124 µM). In addition, in test [5], the “Selectivity Index” value was 6.5. Besides, the inhibition at 128 µg/mL in test [6] turned out to be 99%. For the same compound, the inhibition at 64 µg/mL in test [2] was 99%. Moreover, the inhibition at 32 µg/mL in test [3] is 99%. Besides, in [4], the inhibition at 16 µg/mL came out at 105%. Also, in test [7], the inhibition at 8 µg/mL is 91%. Further, in test [8], the inhibition at 4 µg/mL came out at 69%. Further, the inhibition at 2 µg/mL in test [9] worked out at 52%.
The compound `CO[C@H]1/C=C/O[C@@]2(C)Oc3c(C)c(O)c4c(O)c(c(/C=N/N5CCN(C)CC5)c(O)c4c3C2=O)NC(=O)/C(C)=C\C=C\[C@H](C)[C@H](O)[C@@H](C)[C@@H](O)[C@@H](C)[C@H](OC(C)=O)[C@@H]1C` [RIFAMPIN] returned a minimal inhibitory concentration (MIC) in test [1] of 0.06 µg/mL (≈ 0.0729 µM). Besides, the inhibition at 128 µg/mL in test [6] was 100%. Besides, the inhibition at 64 µg/mL in test [2] worked out at 100%. Also, the inhibition at 32 µg/mL in test [3] was 100%. Moreover, the inhibition at 16 µg/mL in test [4] was 99%. Moreover, the inhibition at 8 µg/mL in test [7] is 94%. Also, the inhibition at 4 µg/mL in test [8] was determined as 73%.

As usually defined, the MIC is the smallest concentration in the dilution series that meets the test's criterion for growth inhibition. A word on the IC50: it is the concentration needed to halve the response being measured. A word on the inhibition: it is the relative decrease from the control value, in per cent.
